For assay [1], the system named is ST-KM-1. Description: In vitro inhibitory effect measured against human stomach adenocarcinoma ST-KM tumor cells. Format: functional, cell-based. The procedure, abridged: (§1)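 Cells seeded at 1 × 10^4 cells/mL in RPMI 1640 with 10% heat-inactivated FBS and 50 μg/mL kanamycin. Cultured 72 h at 37 °C in a CO2 incubator with a range of compound concentrations. Viability read by MTT colorimetric assay at OD 570 nm against untreated control wells. IC50 is the μg/mL concentration giving 50% growth inhibition; representative of three separate experiments.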

Another assay deals with HT-1080. Description: In vitro inhibitory effect measured against human fibrosarcoma HT1080 tumor cells. Type of assay: functional, cell-based. The procedure, abridged: as §1
Assay [2] concerns U2OS. Description: In vitro inhibitory effect measured against human osteosarcoma U20-S tumor cells. Type of assay: functional, cell-based. The procedure, abridged: as §1
The next assay deals with NCC. Description: In vitro inhibitory effect measured against human renal cell carcinoma NCC-nu tumor cells. Type of assay: functional, cell-based. The procedure, abridged: as §1
In assay [3] the test system is OST. Description: In vitro inhibitory effect measured against human osteosarcoma OST tumor cells. Type of assay: functional, cell-based. The gist of the method: as §1
The test system of a further assay is PC-6. Description: In vitro inhibitory effect measured against human lung small-cell carcinoma PC-6 tumor cells. Type of assay: functional, cell-based. The gist of the method:
as §1

The next assay concerns SK-ES1. Description: In vitro inhibitory effect measured against human osteosarcoma SK-ES-1 tumor cells. Type of assay: functional, cell-based. The gist of the method:
as §1

Assay [4] relates to PC-13. Description: In vitro inhibitory effect measured against human lung large-cell carcinoma PC-13 tumor cells. Format: functional, cell-based. The procedure, abridged:
as §1

In assay [5] the test system is QG-56. Description: In vitro inhibitory effect measured against human lung suamous-cell carcinoma QG-56 tumor cells. Type of assay: functional, cell-based. The procedure, abridged:
as §1

Assay [6] deals with HOS. Description: In vitro inhibitory effect measured against human osteosarcoma HOS tumor cells. Format: functional, cell-based. The procedure, abridged:
as §1

The next assay concerns T-24. Description: In vitro inhibitory effect measured against human bladder transitional cell carcinoma T-24 tumor cells. Type of assay: functional, cell-based. The procedure, abridged:
as §1

A further assay concerns PC-9. Description: In vitro inhibitory effect measured against human lung adenocarcinoma PC-9 tumor cells. Type of assay: functional, cell-based. The gist of the method:
as §1

The test system of another assay is HOS-TE85. Description: In vitro inhibitory effect measured against human osteosarcoma MNNG-HOS tumor cells. Type of assay: functional, cell-based. The procedure, abridged:
as §1

Assay [7] has as its system NUGC-4. Description: In vitro inhibitory effect measured against human stomach adenocarcinoma NUGC-4 tumor cells. Format: functional, cell-based. The gist of the method:
as §1

A further assay deals with SAOS-2. Description: In vitro inhibitory effect measured against human osteosarcoma SAOS-2 tumor cells. Type of assay: functional, cell-based. The gist of the method: as §1
Assay [8] concerns MG-63. Description: In vitro inhibitory effect measured against human osteosarcoma MG-63 tumor cells. Format: functional, cell-based. The gist of the method: as §1
For another assay, the system named is KHOS-321H. Description: In vitro inhibitory effect measured against human osteosarcoma KHOS-321H tumor cells. Type of assay: functional, cell-based. The procedure, abridged:
as §1

The test system of a further assay is PC-8. Description: In vitro inhibitory effect measured against human lung adenocarcinoma PC-8 tumor cells. Format: functional, cell-based. The gist of the method: as §1
Assay [9] has as its system PC-3. Description: In vitro inhibitory effect measured against human lung adenocarcinoma PC-3 tumor cells. Type of assay: functional, cell-based. The procedure, abridged:
as §1

Assay [10] relates to MFH-ST. Description: In vitro inhibitory effect measured against human malignant fibrous histiocytoma MFH-ST tumor cells. Type of assay: functional, cell-based. The gist of the method:
as §1

In another assay the test system is MKN-28. Description: In vitro inhibitory effect measured against human stomach adenocarcinoma MKN-28 tumor cells. Type of assay: functional, cell-based. The gist of the method:
as §1

For assay [11], the system named is OST. Description: In vitro inhibitory effect measured against human osteosarcoma OST tumor cells at 100 ug/mL. Format: functional. The gist of the method: (§2)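 MTT viability assay after 72 h exposure at 37 °C in a CO2 incubator. Cells at 1 × 10^4 cells/mL in RPMI 1640 with 10% heat-inactivated FBS and 50 μg/mL kanamycin. Percent inhibition = [1 − OD570 of sample/OD570 of untreated control] × 100. Representative of three separate experiments.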

In assay [12] the test system is PC-13. Description: In vitro inhibitory effect measured against human lung large-cell carcinoma PC-13 tumor cells at 100 ug/mL. Format: functional. The procedure, abridged: as §2
Assay [13] concerns MFH-ST. Description: In vitro inhibitory effect measured against human malignant fibrous histiocytoma MFH-ST tumor cells at 100 ug/mL. Format: functional. The procedure, abridged: as §2
The subject of assay [14] is ST-KM-1. Description: In vitro inhibitory effect measured against human stomach adenocarcinoma ST-KM tumor cells at 100 ug/mL. Format: functional. The procedure, abridged:
as §2

Assay [15] concerns MG-63. Description: In vitro inhibitory effect measured against human osteosarcoma MG-63 tumor cells at 100 ug/mL. Format: functional. The procedure, abridged: as §2
The subject of assay [16] is PC-3. Description: In vitro inhibitory effect measured against human lung adenocarcinoma PC-3 tumor cells at 100 ug/mL. Type of assay: functional. The gist of the method:
as §2

Assay [17] concerns QG-56. Description: In vitro inhibitory effect measured against human lung suamous-cell carcinoma QG-56 tumor cells at 100 ug/mL. Format: functional. The procedure, abridged: as §2
In assay [18] the test system is HOS. Description: In vitro inhibitory effect measured against human osteosarcoma HOS tumor cells at 100 ug/mL. Format: functional. The gist of the method:
as §2

Assay [19] relates to NUGC-4. Description: In vitro inhibitory effect measured against human stomach adenocarcinoma NUGC-4 tumor cells at 100 ug/mL. Format: functional. The procedure, abridged: as §2
Assay [20] has as its system U2OS. Description: In vitro inhibitory effect measured against human osteosarcoma U20-S tumor cells at 100 ug/mL. Type of assay: functional. The procedure, abridged:
as §2

Converted amounts (≈) assume the structure as drawn.

Data on two molecules can be found in ChEMBL document CHEMBL1125651, “Nucleosides and nucleotides. 95. Improved synthesis of 1-(2-azido-2-deoxy-beta-D-arabinofuranosyl)cytosine (cytarazid) and -thymine. Inhibitory spectrum of cytarazid on the growth of various human tumor cells in vitro” (J Med Chem, 1991).

In general, IC50 refers to the concentration that inhibits the measured activity by half. By inhibition is commonly meant the change of the read-out against control, counted positive when it falls.

Turning to `[N-]=[N+]=N[C@H]1[C@H](O)[C@@H](CO)O[C@H]1n1ccc(N)nc1=O` [CYTARAZID], the IC50 with ST-KM-1 [1] was 1.1 µg/mL (≈ 4.1 µM); with HT-1080, 1.6 µg/mL (≈ 5.96 µM); with U2OS [2], 14 µg/mL (≈ 52.2 µM); in the assay on NCC, 1.8 µg/mL (≈ 6.71 µM); with OST [3], 6.4 µg/mL (≈ 23.9 µM); in the assay with PC-6, 18 µg/mL (≈ 67.1 µM). The IC50 with SK-ES1 turned out to be 1.1 µg/mL (≈ 4.1 µM); in the assay with PC-13 [4], 18 µg/mL (≈ 67.1 µM); in the assay with QG-56 [5], 5.4 µg/mL (≈ 20.1 µM); in the assay with HOS [6], 9.4 µg/mL (≈ 35 µM); in the assay with T-24 it was 0.56 µg/mL (≈ 2.09 µM); in the assay on PC-9, 1 µg/mL (≈ 3.73 µM). In addition, the IC50 is 1.5 µg/mL (≈ 5.59 µM) with HOS-TE85; 1.4 µg/mL (≈ 5.22 µM) with NUGC-4 [7]; 2.8 µg/mL (≈ 10.4 µM) in the assay with SAOS-2; 30 µg/mL (≈ 112 µM) with MG-63 [8]; 0.62 µg/mL (≈ 2.31 µM) in the assay with KHOS-321H; 1.2 µg/mL (≈ 4.47 µM) in the assay on PC-8. The values for the IC50 with PC-3 [9], in the assay with MFH-ST [10] and in the assay with MKN-28 were 18 µg/mL (≈ 67.1 µM), 14 µg/mL (≈ 52.2 µM) and 2.2 µg/mL (≈ 8.2 µM), respectively.
On to `Nc1ccn([C@@H]2O[C@H](CO)[C@@H](O)[C@@H]2O)c(=O)n1` [CYTARABINE], for which the inhibition at 100 µg/mL is 48% with OST [11]; 40% with PC-13 [12]; 47.9% in the assay with MFH-ST [13]; 48.6% in the assay on ST-KM-1 [14]; 29.5% with MG-63 [15]; 46.2% with PC-3 [16]. For the same molecule, the inhibition at 100 µg/mL with QG-56 [17] was 24.4%; in the assay with HOS [18], 45.4%; in the assay on NUGC-4 [19], 49.9%; with U2OS [20] it was 43.9%. Besides, the IC50 was 0.13 µg/mL (≈ 0.534 µM) in the assay with HT-1080; 0.13 µg/mL (≈ 0.534 µM) with NCC; 0.09 µg/mL (≈ 0.37 µM) in the assay with SK-ES1; 1.6 µg/mL (≈ 6.58 µM) with PC-9; 2.6 µg/mL (≈ 10.7 µM) with HOS-TE85; 2.7 µg/mL (≈ 11.1 µM) with SAOS-2. In addition, the IC50 in the assay with KHOS-321H came to 0.27 µg/mL (≈ 1.11 µM); in the assay with PC-8, 0.28 µg/mL (≈ 1.15 µM); with MKN-28 it was 4.5 µg/mL (≈ 18.5 µM).
